Measurements of several laboratories.
Lines come from different studies, so protocols differ.
M-phase phosphoprotein 8 chromodomain: M-phase phosphoprotein 8, chromodomain (Homo sapiens, UniProt Q99549)
AChE: AChE (Phlebotomus papatasi, UniProt M1F887)
HTR1A: 5-hydroxytryptamine receptor 1A (HTR1A, Homo sapiens, UniProt P08908)
ESR1: Estrogen receptor (ESR1, Homo sapiens, UniProt P03372)

Compound	target	observed	mode	technique	endpoint	result
CCN(CCCC[C@H](NC(=O)[C@H](C)NC(=O)[C@H](C)NC(=O)[C@H](Cc1ccccc1)NC(=O)c1cccnc1)C(=O)N[C@@H](CO)C(N)=O)C(C)C	M-phase phosphoprotein 8 chromodomain	cell-free assay	–	TR-FRET	IC50	3400 nM
C=CC[N+](C)(C)c1ccc(CCC(=O)CCc2ccc([N+](C)(C)CC=C)cc2)cc1	AChE	enzyme activity	inhibitor	–	IC50	30 nM
NCCc1c[nH]c2ccc(F)cc12	HTR1A	ligand displacement	–	radioligand	Ki	18 nM
CCN(CCCC[C@H](NC(=O)[C@H](CC(C)C)NC(=O)[C@H](C)NC(=O)[C@H](CC1CCCCC1)NC(=O)c1cccnc1)C(=O)N[C@@H](CO)C(N)=O)C(C)C	M-phase phosphoprotein 8 chromodomain	cell-free assay	–	TR-FRET	IC50	1500 nM
C[C@]12CC[C@H]3[C@@H](CCC4=C[C@@H](O)CC[C@@H]43)[C@@H]1CC[C@@H]2O	ESR1	ligand displacement	–	–	IC50	134 nM
C[C@]1(O)CC[C@H]2[C@@H]3CCC4=CC(=O)CCC4=C3CC[C@@]21C	ESR1	reporter gene	agonist	–	EC50	4230 nM
CNC(=O)Oc1ccc2c(c1)[C@]1(C)CCN(C)[C@@H]1N2C	AChE	enzyme activity	inhibitor	–	IC50	9 nM
NCCc1c[nH]c2ccc(Cl)cc12	HTR1A	ligand displacement	–	radioligand	Ki	5.5 nM
